Measured values: BindingDB's records for doi:10.1016/j.ejmech.2013.05.047 (Chulalongkorn University, 2013)

Columns and labels:
[1] = target: T1, Lysosomal alpha-glucosidase (Rattus norvegicus, UniProt Q6P7A9); experiment: Inhibition of rat intestine maltase using maltose as substrate incubated for 10 mins prior to substrate addition measured after 40 mins by glucose oxidase colorimetric method
Method in brief: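 Crude intestinal enzyme supernatant (12,000 g, 30 min) preincubated with test compound (1 mg/mL, 10 µL) at 37 C for 10 min. Substrate in 0.1 M phosphate buffer pH 6.9 was then added: maltose 0.58 mM for maltase, sucrose 20 mM for sucrase. Incubated 40 min at 37 C, stopped by heating at 80 C for 15 min. Released glucose measured by the glucose oxidase kit. % inhibition = [(A0 − A1)/A0] × 100.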

[2] = target: T1, Lysosomal alpha-glucosidase; experiment: Competitive inhibition of rat intestine maltase using maltose as substrate by Lineweaver-Burk plot analysis
Method in brief: (§1)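 Same maltase/sucrase reactions, with activity held at 0.45 (maltase) and 0.09 (sucrase) U/mg protein. Inhibitor 0 to 20.4 mM against substrate 1.0 to 20.0 mM. Vmax and Km obtained from Lineweaver–Burk intercepts and slopes. Ki (EI) from a secondary plot of slope versus inhibitor concentration; Ki′ (ESI) from a secondary plot of intercept versus inhibitor concentration.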

[3] = target: T1, Lysosomal alpha-glucosidase; experiment: Non-competitive inhibition of rat intestine maltase using maltose as substrate by Lineweaver-Burk plot analysis; method in brief: as §1

T1 sequence (Q6P7A9 whole entry): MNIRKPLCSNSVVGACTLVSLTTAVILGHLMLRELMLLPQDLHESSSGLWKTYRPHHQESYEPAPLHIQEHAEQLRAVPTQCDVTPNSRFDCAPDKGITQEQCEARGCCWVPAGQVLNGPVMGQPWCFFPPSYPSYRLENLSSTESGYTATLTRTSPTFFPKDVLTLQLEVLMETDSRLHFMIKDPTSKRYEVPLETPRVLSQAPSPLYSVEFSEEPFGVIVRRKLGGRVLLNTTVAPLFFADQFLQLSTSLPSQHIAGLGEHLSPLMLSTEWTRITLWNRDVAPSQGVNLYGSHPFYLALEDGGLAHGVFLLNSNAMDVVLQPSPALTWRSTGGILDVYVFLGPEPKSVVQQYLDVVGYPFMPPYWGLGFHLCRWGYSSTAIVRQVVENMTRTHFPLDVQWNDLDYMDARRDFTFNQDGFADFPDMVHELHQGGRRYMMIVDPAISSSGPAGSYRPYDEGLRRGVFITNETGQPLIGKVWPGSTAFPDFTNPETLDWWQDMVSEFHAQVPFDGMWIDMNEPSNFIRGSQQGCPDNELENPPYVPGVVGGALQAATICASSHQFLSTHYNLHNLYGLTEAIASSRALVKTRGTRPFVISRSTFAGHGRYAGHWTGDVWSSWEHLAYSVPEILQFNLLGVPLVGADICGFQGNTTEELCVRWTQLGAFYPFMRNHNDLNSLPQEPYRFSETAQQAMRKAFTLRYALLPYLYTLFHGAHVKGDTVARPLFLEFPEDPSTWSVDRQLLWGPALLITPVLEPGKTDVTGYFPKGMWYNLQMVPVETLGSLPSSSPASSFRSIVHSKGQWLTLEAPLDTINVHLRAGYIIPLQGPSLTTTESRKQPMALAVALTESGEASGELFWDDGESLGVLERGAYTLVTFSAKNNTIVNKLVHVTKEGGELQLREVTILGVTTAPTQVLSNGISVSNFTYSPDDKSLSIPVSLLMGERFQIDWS

IC50 [1] | Ki [2] | Ki [3] | Compound
51.9 µM | – | – | COc1cc(/C=C/C(=O)O[C@@H]2C[C@@H](O)[C@H](O)[C@@H](O)[C@H]2O)ccc1O
367 µM | – | – | COc1ccc(/C=C/C(=O)O[C@H]2C[C@@H](O)[C@H](O)[C@@H](O)[C@H]2O)cc1O
497 µM | – | – | O=C(/C=C/c1ccc(O)c(O)c1)O[C@H]1C[C@@H](O)[C@H](O)[C@@H](O)[C@H]1O
34.7 µM | – | – | O=C(O)/C=C/c1ccc(O)c(O)c1 [3,4-Dihydroxycinnamate, XVII]
20.8 µM | – | – | COc1ccc(/C=C/C(=O)O[C@@H]2C[C@@H](O)[C@H](O)[C@@H](O)[C@H]2O)cc1O
5.31 µM | 23.8 µM | 64.5 µM | O=C(/C=C/c1ccc(O)c(O)c1)O[C@@H]1C[C@@H](O)[C@H](O)[C@@H](O)[C@H]1O
21.1 µM | – | – | COc1cc(/C=C/C(=O)O[C@H]2C[C@@H](O)[C@H](O)[C@@H](O)[C@H]2O)ccc1O
